# According to ChEMBL document CHEMBL1772965, “Analogues and derivatives of oncrasin-1, a novel inhibitor of the C-terminal domain of RNA polymerase II and their antitumor activities” (J Med Chem, 2011):
# Legend:
# [1] = Cytotoxicity against mutant K-ras-transformed human T29Kt1 cells assessed as cell viability after 3 days by sulforhodamine B assay; assay type: functional, cell-based; conditions: T29Kt1, 72 h
# Method in brief: (§1)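 Monolayer cultures were grown in RPMI-1640 or DMEM with 10% heat-inactivated fetal calf serum and penicillin/streptomycin, at 37°C and 5% CO2. Cells were exposed for 3 days to compound from 10−4.5 M (31.6 μM) down to 10−8 M (10 nM), with 1% DMSO as the control. Viability was read by sulforhodamine B. IC50 was the dose halving surviving cells versus control, run in quadruplicate and repeated at least three times.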
# NCI-H460 = experiment: Cytotoxicity against human H460 cells assessed as cell viability after 3 days by sulforhodamine B assay; assay type: functional, cell-based; conditions: NCI-H460, 72 h; method in brief: as §1
# [2] = Cytotoxicity against human T29 cells assessed as cell viability after 3 days by sulforhodamine B assay; assay type: cell-based; conditions: T29, 72 h; method in brief: as §1
# [3] = Stability of compound at pH 7.4; assay type: physicochemical; conditions: buffer
# [4] = Stability of compound at pH 2; assay type: physicochemical; conditions: buffer
# [5] = Stability of compound at pH 6; assay type: physicochemical; conditions: buffer
# [6] = Stability of compound at pH 4; assay type: physicochemical; conditions: buffer
# [7] = Stability of compound at pH 9; assay type: physicochemical; conditions: buffer
Compound,IC50 [1],IC50 (NCI-H460),IC50 [2],Stability [3],Stability [4],Stability [5],Stability [6],Stability [7]
COCc1cn(Cc2ccc(Cl)cc2)c2ccccc12,7.94 µM,1.99 µM,> 31.6 µM,,,,,
O=Cc1cn(Cc2ccccc2)c2ccccc12,5 µM,0.045 µM,> 31.6 µM,Stable,Stable,,,
OCc1cn(Cc2cccc(C(F)(F)F)c2)c2ccccc12,0.56 µM,0.039 µM,> 31.6 µM,Stable,Unstable,Stable,Stable,Stable
CC(=O)c1cn(Cc2ccc(Cl)cc2)c2ccccc12,> 31.6 µM,> 31.6 µM,> 31.6 µM,,,,,
Cc1ccc(Cn2cc(C=O)c3ccccc32)cc1,3.98 µM,0.063 µM,> 31.6 µM,Stable,Stable,,,
COc1ccc2c(c1)c(CO)cn2Cc1ccc(Cl)cc1,12.5 µM,1.51 µM,> 31.6 µM,Stable,Unstable,Stable,Stable,Stable
CC(=O)OCc1cn(Cc2ccc(Cl)cc2)c2ccccc12,0.063 µM,0.039 µM,> 31.6 µM,,,,,
O=CC1C(=O)N(Cc2ccc(Cl)cc2)c2cc(Cl)ccc21 (stereo not given),18.2 µM,18.2 µM,18.6 µM,Stable,Stable,,,
OCc1cn(Cc2ccccc2Cl)c2ccccc12,2.51 µM,0.1 µM,> 31.6 µM,Stable,Unstable,Stable,Stable,Stable
O=Cc1cn(Cc2ccc(Cl)cc2)c2ccc(F)cc12,9.09 µM,0.29 µM,> 31.6 µM,Stable,Stable,,,
O=Cc1cn(Cc2ccc(C(F)(F)F)cc2)c2ccccc12,> 31.6 µM,1.58 µM,> 31.6 µM,Stable,Stable,,,
O=Cc1cn(Cc2ccc(Cl)cc2Cl)c2ccccc12,1.58 µM,0.1 µM,> 31.6 µM,Stable,Stable,,,
O=C(O)c1cn(Cc2ccc(Cl)cc2)c2ccccc12,> 31.6 µM,> 31.6 µM,> 31.6 µM,,,,,
Cc1cccc(Cn2cc(C=O)c3ccccc32)c1,6.3 µM,0.039 µM,> 31.6 µM,Stable,Stable,,,
O=Cc1cn(Cc2ccc([N+](=O)[O-])cc2)c2ccccc12,10 µM,0.5 µM,> 31.6 µM,Stable,Stable,,,
COc1ccc(Cn2cc(CO)c3ccccc32)cc1,0.063 µM,0.079 µM,> 31.6 µM,Stable,Unstable,Stable,Stable,Stable
O=C(O)c1cn(Cc2ccccc2)c2ccccc12,> 31.6 µM,> 31.6 µM,> 31.6 µM,,,,,
O=Cc1cn(Cc2ccc(Cl)cc2)c2ccccc12,2.51 µM,0.25 µM,> 31.6 µM,Stable,Stable,,,
O=Cc1cn(Cc2cccc([N+](=O)[O-])c2)c2ccccc12,0.5 µM,0.039 µM,> 31.6 µM,Stable,Stable,,,
OCc1cn(Cc2ccccc2)c2ccccc12,0.03 µM,0.112 µM,14.5 µM,Stable,Unstable,Stable,Stable,Stable
O=Cc1cn(Cc2ccccc2F)c2ccccc12,0.31 µM,0.1 µM,> 31.6 µM,Stable,Stable,,,
N#Cc1cn(Cc2cccc(Cl)c2)c2ccccc12,> 31.6 µM,> 31.6 µM,> 31.6 µM,,,,,
OCCCc1cn(Cc2ccccc2)c2ccccc12,> 31.6 µM,> 31.6 µM,> 31.6 µM,,,,,
OCc1cn(Cc2ccc(F)cc2)c2ccccc12,0.03 µM,0.118 µM,17 µM,Stable,Unstable,Stable,Stable,Stable
O=Cc1cn(Cc2cccc(C(F)(F)F)c2)c2ccccc12,1.78 µM,0.14 µM,> 31.6 µM,Stable,Stable,,,
CC(=O)c1cn(Cc2ccccc2)c2ccccc12,> 31.6 µM,10 µM,> 31.6 µM,,,,,
O=Cc1cn(Cc2ccc(Cl)cc2)c2cc(F)ccc12,9.19 µM,0.12 µM,> 31.6 µM,Stable,Stable,,,

Compound,IC50 [1],IC50 (NCI-H460),IC50 [2],Stability [3],Stability [4],Stability [5],Stability [6],Stability [7]
Cc1cn(Cc2ccc(Cl)cc2)c2ccccc12,> 31.6 µM,> 31.6 µM,> 31.6 µM,,,,,
OCc1cc2cc(F)ccc2n1Cc1ccc(Cl)cc1,15.1 µM,11.5 µM,17.4 µM,,,,,
Brc1cccc(Cn2cc(Cc3cn(Cc4cccc(Br)c4)c4ccccc34)c3ccccc32)c1,> 31.6 µM,> 31.6 µM,> 31.6 µM,,,,,
COC(=O)c1cn(Cc2ccc(Br)cc2)c2ccccc12,6.3 µM,5 µM,5 µM,,,,,
O=Cc1cn(Cc2cccc(Br)c2)c2ccccc12,1.58 µM,0.039 µM,> 31.6 µM,Stable,Stable,,,
OCc1cn(Cc2ccc(Br)cc2)c2ccccc12,0.39 µM,0.031 µM,> 31.6 µM,Stable,Unstable,Stable,Stable,Stable
O=Cc1cn(Cc2ccc(Br)c(Br)c2)c2ccccc12,0.63 µM,0.063 µM,> 31.6 µM,Stable,Stable,,,
OCc1cn(Cc2cccc(F)c2)c2ccccc12,0.02 µM,0.04 µM,> 31.6 µM,Stable,Unstable,Stable,Stable,Stable
OCc1cn(Cc2ccc(C(F)(F)F)cc2)c2ccccc12,1.25 µM,1.25 µM,> 31.6 µM,Stable,Unstable,Stable,Stable,Stable
CC(O)c1cn(Cc2ccc(Cl)cc2)c2ccccc12 (stereo not given),19.9 µM,25.1 µM,> 31.5 µM,,,,,
O=Cc1cn(Cc2cccc(Cl)c2)c2ccccc12,0.37 µM,0.037 µM,> 31.6 µM,Stable,Stable,,,
OCCc1cn(Cc2ccc(Cl)cc2)c2ccccc12,> 31.6 µM,> 31.6 µM,> 31.6 µM,,,,,
CC(=O)c1cn(Cc2ccccc2Cl)c2ccccc12,> 31.6 µM,> 31.6 µM,> 31.6 µM,,,,,
COC(=O)CNCc1cn(Cc2ccc(Cl)cc2)c2ccccc12,5.01 µM,0.1 µM,31.6 µM,,,,,
c1ccc(Cn2ccc3ccccc32)cc1,> 31.6 µM,> 31.6 µM,> 31.6 µM,,,,,
O=Cc1cn(Cc2ccc(Cl)cc2)c2ccc(Cl)cc12,10 µM,0.4 µM,> 31.6 µM,Stable,Stable,,,
O=Cc1cn(Cc2cccc(F)c2)c2ccccc12,2.63 µM,0.031 µM,> 31.6 µM,Stable,Stable,,,
O=Cc1cn(CCCOc2ccc(Cl)cc2)c2ccccc12,4.89 µM,0.045 µM,> 31.6 µM,Stable,Stable,,,
O=Cc1cn(Cc2ccc(Br)cc2)c2ccccc12,0.25 µM,0.031 µM,> 31.6 µM,Stable,Stable,,,
CC(=O)c1cn(Cc2cccc(Cl)c2)c2ccccc12,> 31.6 µM,> 31.6 µM,> 31.6 µM,,,,,
Clc1cccc(Cn2cc(Cc3cn(Cc4cccc(Cl)c4)c4ccccc34)c3ccccc32)c1,> 31.6 µM,> 31.6 µM,> 31.6 µM,,,,,
CC(C)Cn1cc(C=O)c2ccccc21,> 31.6 µM,1.99 µM,> 31.6 µM,Stable,Stable,,,
O=Cc1cn(Cc2cccc(Cl)c2)c2ccc(F)cc12,1.5 µM,0.37 µM,> 31.6 µM,Stable,Stable,,,
COC(=O)c1cn(Cc2ccc(Cl)cc2)c2ccccc12,25.1 µM,31.6 µM,17.7 µM,,,,,
O=Cc1cn(Cc2ccc(Cl)cc2)c2cc(Br)ccc12,32 µM,0.09 µM,21 µM,Stable,Stable,,,
O=C(NC1CCCCC1)OCc1cn(Cc2ccc(Cl)cc2)c2ccccc12,0.2 µM,0.02 µM,> 31.6 µM,,,,,
